Article PMC3658176 (Cancer cell, 2013)
Where no end group is shown, it is not given here.

Tests used:
H2-K^b = target: T1, H2-K^b (Mus musculus, UniProt P01901); assay: Cell-free competition MHC peptide binding assay, purified H2-K^b
T1 sequence (P01901 22-369): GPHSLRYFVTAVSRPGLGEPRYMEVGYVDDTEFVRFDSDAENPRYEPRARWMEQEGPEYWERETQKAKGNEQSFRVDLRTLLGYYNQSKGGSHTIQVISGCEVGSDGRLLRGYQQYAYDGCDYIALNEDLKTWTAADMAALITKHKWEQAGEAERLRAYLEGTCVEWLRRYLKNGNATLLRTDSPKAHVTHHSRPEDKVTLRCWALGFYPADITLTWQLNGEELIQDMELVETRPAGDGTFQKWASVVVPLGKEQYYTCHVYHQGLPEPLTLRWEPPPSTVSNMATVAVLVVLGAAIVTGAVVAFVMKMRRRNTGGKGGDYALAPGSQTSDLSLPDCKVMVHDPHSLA
T1 sequence (P01887 21-119 partner): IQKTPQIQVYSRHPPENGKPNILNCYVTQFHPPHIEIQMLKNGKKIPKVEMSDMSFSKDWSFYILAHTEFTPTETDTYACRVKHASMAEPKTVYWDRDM

H2-D^b = target: T2, H2-D^b (Mus musculus, UniProt P01899); assay: Cell-free competition MHC peptide binding assay, purified H2-D^b
T2 sequence (P01899 25-362): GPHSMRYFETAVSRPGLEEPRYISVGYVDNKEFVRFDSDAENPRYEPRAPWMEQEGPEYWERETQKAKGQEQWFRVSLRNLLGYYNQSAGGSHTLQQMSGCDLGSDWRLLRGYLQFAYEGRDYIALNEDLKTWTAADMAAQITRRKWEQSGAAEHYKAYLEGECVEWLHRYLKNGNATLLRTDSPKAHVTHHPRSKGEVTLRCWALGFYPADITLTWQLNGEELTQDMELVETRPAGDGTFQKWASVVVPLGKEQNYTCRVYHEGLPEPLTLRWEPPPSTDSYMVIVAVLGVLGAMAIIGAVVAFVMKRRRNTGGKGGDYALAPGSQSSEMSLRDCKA
T2 sequence (P01887 21-119 partner): T1 sequence (P01887 21-119 partner)

HLA-A*0201 = HLA-A*0201 (Homo sapiens, UniProt P04439, D140Y/D185E/D98H/E176V/E277Q/G131W/G231S/I119V/I121R/I166T/I218V/L300P/L318F/N151K/N90K/P208A/P217A/Q86G/Q94H/R138H/R169H/T345S); assay: Cell-free competition MHC peptide binding assay, purified HLA-A*0201
Procedure, shortened: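 Purified MHC class I molecule incubated with a labelled probe peptide and graded concentrations of unlabelled test peptide. IC50 taken as the inhibitor peptide concentration that displaces half of the probe. Labelled probe concentration was below MHC concentration. Under these conditions, and where IC50 ≥ MHC concentration, IC50 approximates KD.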

Row | IC50 (H2-D^b) [nM] | Molecule | IC50 (H2-K^b) [nM] | further results
1 |  | CC[C@H](C)[C@H](NC(=O)[C@@H](NC(=O)[C@@H](N)CO)[C@@H](C)CC)C(=O)N[C@@H](CC(N)=O)C(=O)N[C@@H](Cc1ccccc1)C(=O)N[C@@H](CCC(=O)O)C(=O)N[C@@H](CCCCN)C(=O)N[C@@H](CC(C)C)C(=O)O [OVA257–264] | 0.9 | 
2 | 454 | EGPRNQDWL [EGP] |  | 
3 |  | FMDGTMSQV [Tyr369–377] |  | IC50 (HLA-A*0201): 4.2 nM
4 | 186 | KVPRNQDWL [hgp100_25–33] |  | 
5 |  | SIYRYYGL [SIY] | 1.1 | 

Row | Molecule | IC50 (H2-D^b) [nM] | IC50 (H2-K^b) [nM] | further results
6 | EGSRNQDWL [mgp100_25–33] | 23000 |  | 
